This is an account of results in article PMC10693281 (International Journal of Nanomedicine, 2023).

Data set [1] in a line: In-vitro drug release, dialysis bag diffusion method. The format is physicochemical. Conditions: PBS pH 7.4. The procedure, abridged: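 Dialysis bag (MW 12,500 Da, ~2.4 nm pores), pre-soaked 24 h in pH 7.4 PBS, filled with 2 mL drug-loaded lipid-carrier dispersion and sealed. Suspended in 100 mL pH 7.4 PBS at 37 ± 1°C under sink conditions, agitated at 100 rpm for 48 h.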

Data set [2] is described as follows: Pharmacokinetic study, single i.v. injection. The format is in vivo, Wistar rats. Conditions: male, Wistar, rat, plasma, iv, 10 mg/kg.
Data set [3] relates to IL-2, IL-6, IL-1β, caspase-9. Nature of the data set: Proinflammatory cytokines and caspase-9 by ELISA. The data set is classed as in vivo, Wistar rats. Conditions: DEN-induced rats. The procedure, abridged:
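IL-2, IL-6, IL-1β and caspase-9 were measured in hepatic tissue of DEN-induced HCC rats using commercial ELISA kits per manufacturer's instructions.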

What is called AUC(0-inf) is the area under the concentration-time curve extrapolated to infinity. A low value points to less exposure. The AUC(0-t) is exposure summed from dosing to a finite time, without extrapolation to infinity. Read a high AUC(0-t) as more exposure. For orientation: Cmax means the maximum level reached in the sampled fluid or tissue. A word on the MRT inf: it is a mean duration of stay, worked out from the concentration-time curve. Broadly, the half-life is how long it takes for the measured level to halve. Read a low half-life as rapid decline.

Structures are written as SMILES.

In the case of `COc1cc2ncnc(Nc3ccc(F)c(Cl)c3)c2cc1OCCCN1CCOCC1` [Gefitinib], in data set [1] (48 hours), the GF release stood at 95.63 ± 4.04%. Besides, in data set [1] (within 4 hours), the GF released result is “approximately 80%”. In data set [2], this compound registered an AUC(0-inf) of 41100 ± 13200 ng·h/mL, an AUC(0-t) of 33300 ± 9550 ng·h/mL, a Cmax of 7820 ± 1140 ng/mL and an MRT inf of 12.2 ± 2 h. The compound also had a half-life in data set [2] of 7.66 ± 1.7 h. Also, the “caspase 9 levels” value in data set [3] is “increased significantly”.
